Assay outcomes from PubChem.
In the library only some 3.5% were active in any assay of this set; here they are far more common.
RGS4 block = human RGS4 inhibition | AID 463165 | actives 0.45% (n = 310,000) | P49798 | HEK293 M3R/RGS4 inducible, Fluo-4 calcium flux; hits give high values; triggered by carbachol at its EC20 | B-score at 10 µM;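 active means B-score, a plate-corrected calcium signal, over three deviations above library mean, with baseline fluorescence within five deviations of library mean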;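 further: RGS4 expression induced by doxycycline in cells with stable M3 receptor; B-score is computed from the integrated fluorescence ratio over baseline after carbachol; higher B-score means a larger calcium signal and so more RGS4 inhibition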
Target sequence (P49798 whole entry, looked up): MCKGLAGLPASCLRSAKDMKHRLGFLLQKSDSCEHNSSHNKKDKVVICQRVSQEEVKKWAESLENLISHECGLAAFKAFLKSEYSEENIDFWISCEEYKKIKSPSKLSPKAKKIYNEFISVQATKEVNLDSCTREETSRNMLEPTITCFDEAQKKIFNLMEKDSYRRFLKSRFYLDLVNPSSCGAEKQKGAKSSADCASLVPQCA
MrgX1 PAM = human MrgX1 positive allosteric modulation, primary screen | Q96LB2 | MrgX1-HEK293, Fluo-4 calcium flux, FDSS; hits give high values | B-score at 10 µM | actives 0.63% (n = 310,000) | AID 588675;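 active means plate-corrected calcium response at least 3 library SD above typical, normal starting fluorescence, not activating the receptor alone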;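 further: compound read alongside a low EC10 to EC30 dose of BAM8-22 agonist; peak minus trough fluorescence over baseline measured at the second addition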
Target sequence (Q96LB2 whole entry, looked up): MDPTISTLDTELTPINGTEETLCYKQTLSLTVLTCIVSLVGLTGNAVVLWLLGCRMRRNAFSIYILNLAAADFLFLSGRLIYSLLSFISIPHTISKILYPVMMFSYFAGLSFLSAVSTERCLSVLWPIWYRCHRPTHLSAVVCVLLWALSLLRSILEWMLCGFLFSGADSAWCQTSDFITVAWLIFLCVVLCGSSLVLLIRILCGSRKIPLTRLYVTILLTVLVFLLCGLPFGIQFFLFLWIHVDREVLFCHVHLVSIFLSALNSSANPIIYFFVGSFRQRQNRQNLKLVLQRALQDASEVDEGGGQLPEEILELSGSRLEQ
MrgX1 ag = human MrgX1 receptor agonism, primary screen. Q96LB2. MrgX1-HEK293 cells, Fluo-4 calcium fluorescence, agonist mode; hits give high values. B-score at 10 µM. actives 0.44% (n = 310,000). AID 588627;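 active means calcium response B-score plate-corrected fluorescence ratio at least 3 library SD, with starting fluorescence B-score inside 5 SD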
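System: HEK293 cells stably expressing human MrgX1 receptor; Dosing: test compound in the initial addition of three; Schedule: overnight plating, then 30 min 37 °C plus 30 min room-temperature dye loading; Detection: kinetic calcium dye fluorescence, Fluo-4 NW; Controls: per-plate positive and negative controls for Z′ factor.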
RGS4 act = potentiators or activators of RGS4 | HEK293 M3R/inducible RGS4, carbachol calcium flux Fluo4; hits give low values | B-score at 10 µM | actives 0.92% (n = 310,000);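 active means B-score of the integrated calcium signal more than 4 SD below the library mean, with starting fluorescence not abnormally high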;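 further: negative B-score means reduced calcium response which marks RGS4 activation or potentiation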
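System: HEK293 FlpIn-TREx cells, stable M3R, doxycycline-inducible RGS4. Timing: overnight RGS4 induction, 30 min dye load 37 °C, 20 min compound RT. Also added: carbachol, ECmax concentration. Measured by: Fluo4 fluorescence kinetic imaging of calcium. Evaluation: integrated calcium ratio converted to B score.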
MrgX1 antag = blocks BAM8-22 activation of human MrgX1 receptor. B-score at 10 µM. MRGX1-HEK293 calcium flux, Fluo-4, BAM8-22 antagonism; hits give low values. actives 1.3% (n = 310,000);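 active means calcium-response B-score plate-corrected more than 3 library SD below zero, starting fluorescence within 5 deviations, no agonist response on first addition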;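 further: peak minus trough fluorescence over baseline after final BAM8-22 challenge near maximal dose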
MrgX1 antag conf = human MrgX1 receptor antagonism, re-confirmation screen; shares compounds with MrgX1 antag; MrgX1-HEK293, BAM8-22 calcium flux, Fluo-4; hits give low values; remaining BAM8-22 calcium response % of control (hits give low values), % at 10 µM; actives 19% (n = 2,300); AID 602420;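 active means remaining agonist calcium response no higher than 100% minus 3 SD of agonist-only control wells, with starting fluorescence near control levels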;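 further: agonist BAM8-22 given at a near maximal EC90 to ECmax level; peak minus minimum fluorescence divided by baseline after agonist addition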
HEK293 Ca flux = MrgX1 antagonist counter-screen hit in parental HEK293 cells; Fluo-4 calcium fluorescence, FDSS; fluorescence ratio F(max-min)/F0 at 10 µM; AID 624111; shares compounds with MrgX1 antag; actives 2% (n = 4,000);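 active means duplicate-averaged calcium fluorescence ratio at least three times the standard deviation of buffer wells, a nonspecific response in parental cells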
HEK293 Ca counter = MrgX1 allosteric activator counter-screen hit in parental HEK293 cells | AID 624114 | shares compounds with MrgX1 antag | fluorescence ratio F(max-min)/F0 at 10 µM | actives 0.4% (n = 4,000) | parental HEK293 calcium flux, Fluo-4 fluorescence ratio; hits give high values;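 active means calcium fluorescence ratio, averaged over duplicates, at least 3 SD of the buffer-well ratio, meaning a nonspecific response in receptor-free cells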;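 further: untransfected parental HEK293 lacking MrgX1 used as counterscreen for MrgX1 allosteric activators; fluorescence change taken during the second addition on a kinetic imager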
HEK293 Ca cntr2 = MrgX1 activator counter-screen hit in parental HEK293 cells | shares compounds with MrgX1 antag | Fluo-4 calcium fluorescence (FDSS); hits give high values | fluorescence ratio F(max-min)/F0 at 10 µM | actives 8.7% (n = 4,000);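 active means calcium fluorescence ratio at least three times the spread of buffer wells, meaning a non-specific response in parental cells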
Of the large screens only hits and unclear results are named; the others gave an inactive call (follow-up assays come after a bar, where shown); ! = repeats disagree.

COc1ccc(N2CC(C(=O)Nc3cccc(S(=O)(=O)N4CCCC4)c3)CC2=O)c(OC)c1 (stereo not drawn)	MrgX1 antag -9 | MrgX1 antag conf inactive | HEK293 Ca flux inactive | HEK293 Ca counter inactive | HEK293 Ca cntr2 inactive
O=C(/C=C/c1ccc(O)cc1)c1ccccc1	none
COC(=O)c1[nH]c2ccc(C)cc2c1NS(=O)(=O)c1ccc(F)c(C)c1	MrgX1 antag -6.81 | MrgX1 antag conf inactive | HEK293 Ca flux inactive | HEK293 Ca counter inactive | HEK293 Ca cntr2 inactive
O=C(CN1CCC(c2nc3ccccc3s2)CC1)NCc1ccccc1	MrgX1 antag -5.4 | MrgX1 antag conf inactive | HEK293 Ca flux inactive | HEK293 Ca counter inactive | HEK293 Ca cntr2 inactive
CC(=O)Nc1ccc(NC(=O)c2ccc(CN3CCc4ccccc4C3)cc2)cc1	none
O=C(CNc1cccc(S(=O)(=O)N2CCOCC2)c1)Nc1ccccc1F	MrgX1 antag -5.1 | MrgX1 antag conf inactive | HEK293 Ca flux inactive | HEK293 Ca counter inactive | HEK293 Ca cntr2 inactive
N#CC1=C(N)OC2=C(CN(Cc3ccccc3)C/C2=C\c2cccnc2)C1c1cccnc1 (stereo not drawn)	none
Cc1ccc(OCCn2cc(/C=N/NC(=O)c3ccncc3)c3ccccc32)cc1	none
NC(=O)c1sc2nc(-c3cccs3)ccc2c1N	none
Cc1cccc(-n2c(SCC(N)=O)nnc2-c2ccccn2)c1C	MrgX1 antag -8.27 | MrgX1 antag conf inactive | HEK293 Ca flux inactive | HEK293 Ca counter inactive | HEK293 Ca cntr2 inactive
O=S(=O)(c1ccc(Br)s1)N1CCNCC1	none
NC(=O)c1cc2ccncc2c2ccccc12	none
Cc1ccc(-c2c(C)sc(=NC(=O)c3ccco3)n2C)cc1	none
OCCNC(=S)c1ccccc1	none
COc1cccc(C2=CC(c3cccs3)n3nnnc3N2)c1 (stereo not drawn)	MrgX1 antag -5.5 | MrgX1 antag conf 84% | HEK293 Ca flux inactive | HEK293 Ca counter inactive | HEK293 Ca cntr2 inactive
O=C(NCc1ccc(F)cc1)C1CCC(CNc2c(N3CCCCC3)c(=O)c2=O)CC1 (stereo not drawn)	none
CC(=O)c1c(C)[nH]c(C(=O)Nc2nc(-c3ccc(-c4ccccc4)cc3)cs2)c1C	MrgX1 antag -12 | MrgX1 antag conf 52% | HEK293 Ca flux inactive | HEK293 Ca counter inactive | HEK293 Ca cntr2 inactive
CCn1c(=O)[nH]c2cc(C(=O)Nc3cc(C)cc(C)c3)ccc2c1=O	MrgX1 antag -5.06 | MrgX1 antag conf 82.3% | HEK293 Ca flux inactive | HEK293 Ca counter inactive | HEK293 Ca cntr2 inactive
CSc1ccc(S(=O)(=O)N2CCC(C(=O)Nc3cccnc3)CC2)cc1	none
O=C(C1CCC1)N1CCc2cc(S(=O)(=O)NC3CCCC3)ccc21	none
O=C(COC(=O)Cc1c(Cl)cccc1Cl)NCCC1=CCCCC1	none
CCOC(=O)Nc1ccc2c(CN3C(=O)NC(CC)(CC)C3=O)cc(=O)oc2c1	MrgX1 antag -4.7 | MrgX1 antag conf 81% | HEK293 Ca flux inactive | HEK293 Ca counter inactive | HEK293 Ca cntr2 inactive
CCN1CCN(c2nc3c(c(=O)[nH]c(=O)n3C)n2CCSc2nc3ccccc3s2)CC1	MrgX1 antag -6.31 | MrgX1 antag conf inactive | HEK293 Ca flux inactive | HEK293 Ca counter inactive | HEK293 Ca cntr2 inactive
